Source: PubChem
ABCB6 inh MLPCN – ABCB6 transporter inhibitors, primary screen, K562-ABCB6 cells, flow cytometry, MLPCN library. ATP-binding cassette sub-family B member 6 (Homo sapiens), Q9NP58. K562-ABCB6 porphyrin accumulation, 1 h; hits give low values. fluorescence ratio to DMSO, % at 10 µM. hit rate 0.19% among 360,000;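 active means fluorescence ratio to DMSO below 75%, the collection mean minus 3 SD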;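 further: signal is porphyrin accumulated inside mitochondria; lower ratio means ABCB6 inhibition with less porphyrin fluorescence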
AHR activator – AHR activators, primary screen, cell-based, luminescence, luciferase reporter, human; AID 2796, 2010; activation, % at 5 µM; AHR-responsive luciferase reporter cells; Aryl hydrocarbon receptor (Homo sapiens), P35869; hit rate 2.5% among 320,000; in the data active means activation above about 47%
Target sequence (P35869 whole entry, looked up): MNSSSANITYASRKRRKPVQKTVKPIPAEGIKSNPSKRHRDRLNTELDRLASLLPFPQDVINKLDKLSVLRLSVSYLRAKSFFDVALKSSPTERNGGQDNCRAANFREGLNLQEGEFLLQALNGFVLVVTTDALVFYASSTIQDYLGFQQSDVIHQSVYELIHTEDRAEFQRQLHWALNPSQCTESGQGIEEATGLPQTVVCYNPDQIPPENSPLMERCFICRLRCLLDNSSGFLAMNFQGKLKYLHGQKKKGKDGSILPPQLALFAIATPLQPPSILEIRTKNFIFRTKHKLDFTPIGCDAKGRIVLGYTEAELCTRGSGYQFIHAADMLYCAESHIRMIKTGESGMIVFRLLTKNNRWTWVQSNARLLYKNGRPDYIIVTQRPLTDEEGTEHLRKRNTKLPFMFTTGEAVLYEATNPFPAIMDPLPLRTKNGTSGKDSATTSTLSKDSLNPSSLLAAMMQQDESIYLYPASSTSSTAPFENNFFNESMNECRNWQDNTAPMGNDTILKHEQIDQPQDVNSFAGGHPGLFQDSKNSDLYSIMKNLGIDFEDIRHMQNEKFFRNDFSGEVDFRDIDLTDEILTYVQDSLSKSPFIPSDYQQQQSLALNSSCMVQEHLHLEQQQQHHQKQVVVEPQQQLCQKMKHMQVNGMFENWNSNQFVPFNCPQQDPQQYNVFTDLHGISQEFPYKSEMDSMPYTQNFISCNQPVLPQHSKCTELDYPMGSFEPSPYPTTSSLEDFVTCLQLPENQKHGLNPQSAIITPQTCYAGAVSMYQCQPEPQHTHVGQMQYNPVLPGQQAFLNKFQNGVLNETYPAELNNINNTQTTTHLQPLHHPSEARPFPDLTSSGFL
FXN GAA850 act – FXN promoter activators, primary screen, cell-based, luciferase luminescence, HEK293 lucGAA850. AID 540364, 2011. activation, % at 6 µM. HEK293 lucGAA850 FXN promoter luciferase reporter, 24 h; percent of 10 µM SAHA response. hit rate 0.56% among 360,000;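 active means activation above the average of all compounds screened plus 3 SD, cutoff fixed separately per campaign, cut at about 7.5% in these data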
STAT3 activator – IL-6 driven STAT3 reporter potentiators, primary screen, U3A cells, luciferase, luminescence, MLSCN library | hit rate 0.91% among 190,000 | activation (% of control), % at 5.6 µM | IL-6 STAT3-luciferase reporter; 100% = signal with IL-6 EC80 alone;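 active means activation above the screen-wide mean of compound activation plus 3 SD, cut at about 130% in these data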
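Test system: human U3A cells carrying STAT3-luciferase construct; control set: IL-6-only wells as 100% reference; timing: compound pre-incubation 1 h before IL-6, then 6 h stimulation at 37 °C; also added: IL-6 stimulus at 33 ng/mL final; evaluation: % activation versus median of IL-6-stimulated wells; detection: reporter luminescence signal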
GAA30 counter – GAA30 FXN promoter activators, confirmation, counter-screen for GAA850 frataxin promoter activator project, cell-based, luminescence, HEK293, lucGAA30, triplicate | shares compounds with FXN GAA850 act | activation, % at 6 µM | hit rate 66% among 1,900 | HEK293 lucGAA30 FXN promoter luciferase, 24 h; DMSO = 0%, 5 µM ipriflavone = 100%;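 active means mean activation above the mean of solvent-only control wells plus 3 SD, cut at about 22% in these data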;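 further: counterscreen of GAA850 promoter hits where activity marks nonselective or luminescence artifacts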
GAA850 confirm – FXN GAA850 promoter activators in reporter cells, confirmation, cell-based, luminescence, HEK293 lucGAA850, triplicate; shares compounds with FXN GAA850 act; HEK293 lucGAA850 FXN promoter luciferase reporter, 24 h; 100% = activation by SAHA; activation, % at 6 µM; hit rate 86% among 1,900; AID 588351, 2011;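 active means mean activation above a set limit taken from the primary screen, cut at about 8% in these data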
Hits are given with their value. Only some compounds are listed: those with a hit (about 3.3% of all), similar ones and a draw of the others.

For COc1ncnc2sc(-c3ccccc3)cc12 the results were ABCB6 inh MLPCN inactive, AHR activator inactive, FXN GAA850 act 9.0, STAT3 activator inactive, GAA30 counter 106 and GAA850 confirm 37.
`C=CCn1c(N2CCN(c3ccc(OC)cc3)CC2)nc2c1c(=O)n(C)c(=O)n2C` gave ABCB6 inh MLPCN inactive, AHR activator inactive, FXN GAA850 act inactive and STAT3 activator inactive.
O=C(NCc1ccco1)c1cnn2c(C(F)F)cc(-c3ccccc3)nc12 was read as ABCB6 inh MLPCN inactive, AHR activator inactive, FXN GAA850 act inactive and STAT3 activator inactive.
`O=C(/C=C/c1cccc([N+](=O)[O-])c1)c1ccc([N+](=O)[O-])o1` gave ABCB6 inh MLPCN inactive, AHR activator inactive and FXN GAA850 act inactive.
CC(C)(C)n1nc(-c2ccc(F)cc2)c2c(N)ncnc21 was read as ABCB6 inh MLPCN inactive, AHR activator inactive, FXN GAA850 act 11.6, STAT3 activator inactive, GAA30 counter 53.7 and GAA850 confirm 11.7.
CN(CCc1ccccc1)C(=O)CC1C(=O)NCCN1Cc1ccccn1 (stereo not drawn) was read as ABCB6 inh MLPCN inactive and FXN GAA850 act inactive.
Screening O=C(c1ccc(-c2ccc(Cl)cc2Cl)o1)N1CCOCC1 returned ABCB6 inh MLPCN inactive, AHR activator inactive, FXN GAA850 act 9.1, STAT3 activator inactive, GAA30 counter 114.3 and GAA850 confirm 46.4.
`Cc1cccc(C2CC(c3ccccc3)Nc3ncnn32)c1` (stereo not drawn) gave ABCB6 inh MLPCN inactive, AHR activator inactive, FXN GAA850 act 19, GAA30 counter inactive and GAA850 confirm 9.6.
For Cc1snc(SCC(=O)c2ccc(F)cc2)c1C#N the results were ABCB6 inh MLPCN inactive, AHR activator inactive, FXN GAA850 act 8.2, STAT3 activator inactive, GAA30 counter 79 and GAA850 confirm 28.
`Cn1c(=O)[nH]c(=O)c2c1nc([N+](=O)[O-])n2Cc1ccccc1` gave ABCB6 inh MLPCN inactive, AHR activator inactive, FXN GAA850 act 8.5, GAA30 counter inactive and GAA850 confirm inactive.
Screening Cc1ccc(-n2nc3ccc(NC(=O)C(C)C)cc3n2)cc1 returned ABCB6 inh MLPCN inactive, AHR activator inactive, FXN GAA850 act 7.9, STAT3 activator inactive, GAA30 counter 106 and GAA850 confirm 38.
For C/C=C/CSc1nc2c(c(=O)[nH]c(=O)n2C)n1Cc1ccc(C)cc1 the results were ABCB6 inh MLPCN inactive, AHR activator inactive, FXN GAA850 act 28.5, STAT3 activator inactive, GAA30 counter inactive and GAA850 confirm 16.8.
Screening COC(=O)c1c(NC(=O)CN2CCC3(O)CCCCC3C2c2ccc(OC)cc2OC)sc(C)c1C (stereo not drawn) returned ABCB6 inh MLPCN inactive, AHR activator inactive, FXN GAA850 act 10, STAT3 activator inactive, GAA30 counter 26 and GAA850 confirm inactive.
For CCn1cc(C(=O)O)c(=O)c2cc3c(cc21)OCO3 the results were AHR activator inactive and STAT3 activator inactive.
`CCN(C[C@H]1N[C@@](C)(C(=O)OC)[C@H]2C(=O)N(Cc3ccccc3)C(=O)[C@@H]12)C(=O)Nc1ccc(C)cc1` gave ABCB6 inh MLPCN inactive, AHR activator inactive, FXN GAA850 act 16, GAA30 counter 28 and GAA850 confirm 12.
For Cc1ccc2c(C(=O)CN3CCN(C4CCCCC4)CC3)c(C)[nH]c2c1 the results were ABCB6 inh MLPCN inactive, AHR activator inactive, FXN GAA850 act inactive and STAT3 activator inactive.
COc1ccc(OC)c(/C=C/C(=O)N2C(=O)c3cccc(N)c3C2=O)c1 was read as ABCB6 inh MLPCN inactive, AHR activator inactive, FXN GAA850 act 9.2, STAT3 activator inactive, GAA30 counter inactive and GAA850 confirm 8.9.
Cc1ccc2c(CN3CCC(C)CC3)cc(=O)oc2c1 was read as ABCB6 inh MLPCN inactive, AHR activator inactive, FXN GAA850 act 8.6, STAT3 activator inactive, GAA30 counter 125 and GAA850 confirm 46.
CCOC(=O)Cn1nc(C)n(-c2ccc(C(C)C)cc2)c1=O was read as ABCB6 inh MLPCN inactive, AHR activator inactive, FXN GAA850 act inactive and STAT3 activator inactive.
`Cc1cccc(NC(=O)c2ccc(NCC3CCCO3)c([N+](=O)[O-])c2)c1` (stereo not drawn) gave ABCB6 inh MLPCN inactive, AHR activator inactive, FXN GAA850 act inactive and STAT3 activator inactive.
For CN(C)S(=O)(=O)c1ccc2c(c1)c(=O)c(C(=O)N1CCOCC1)cn2C the results were ABCB6 inh MLPCN inactive, AHR activator inactive, FXN GAA850 act 9.8, STAT3 activator inactive, GAA30 counter inactive and GAA850 confirm 13.
CC(C)(C)n1nc(-c2ccc(Cl)cc2)c2c(N)ncnc21 was read as ABCB6 inh MLPCN inactive, AHR activator inactive, FXN GAA850 act 11.3, STAT3 activator inactive, GAA30 counter 64.2 and GAA850 confirm inactive.
Cc1nc(SCC(=O)c2cccs2)c2oc3ccccc3c2n1 was read as ABCB6 inh MLPCN inactive, AHR activator 72, FXN GAA850 act 7.6, STAT3 activator inactive, GAA30 counter 101 and GAA850 confirm 39.
Screening CC(=O)c1sc(Nc2cccc(C)c2)nc1C returned ABCB6 inh MLPCN inactive, AHR activator inactive, FXN GAA850 act 7.8, STAT3 activator inactive, GAA30 counter 100.7 and GAA850 confirm 31.3.
`C[C@H]1c2cccc(O)c2C(O)=C2C(=O)C3(O)C(O)=C(C(N)=O)C(=O)[C@@H](N(C)C)[C@@H]3[C@@H](O)[C@@H]21` (stereo partly drawn) gave ABCB6 inh MLPCN inactive, AHR activator inactive, FXN GAA850 act 17, GAA30 counter 22 and GAA850 confirm inactive.
For Cc1cc(C)nc(/N=C(\N)N2CCCCCC2)n1 the results were ABCB6 inh MLPCN inactive, AHR activator inactive, FXN GAA850 act inactive and STAT3 activator inactive.
`C/C(CC(=O)NCc1ccccc1Cl)=N/NC(=O)c1ccccn1` gave ABCB6 inh MLPCN inactive, AHR activator inactive, FXN GAA850 act 8.2, GAA30 counter 49.6 and GAA850 confirm 13.7.
`COc1ccc(Nc2nc(-c3ccc(OC)cc3)cs2)cc1` gave ABCB6 inh MLPCN inactive, AHR activator inactive, FXN GAA850 act inactive and STAT3 activator inactive.
